GSTO1 counter: blocks human GSTO1 in RBBP9 counter-screen | inhibition, % at 5.96 µM | recombinant GSTO1, activity-based probe fluorescence polarization | actives 1.1% (n = 300,000);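 active = inhibition above the campaign mean inhibition plus 3 SD, cut at about 35% in these data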
Apaf1 inhib: human Apaf-1 inhibition. O14727. inhibition, % at 20 µM. reconstituted apoptosome caspase-3 activity, DEVD-Rh110 fluorescence. AID 489030. actives 0.71% (n = 330,000); active = inhibition of at least 40% at 20 µM
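Assay system: Apoptosome proteins | Medium: pH 7.5 Hepes buffer with CHAPS, BSA, DTT | Also added: Cytochrome c and DEVD-Rh110 substrate | Times: 30 min plus 50 min, RT | Detection: Rhodamine 110 fluorescence at Ex 480/Em 540 nm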
PAD4 FP inh: blocks human protein arginine deiminase 4 | Q9UM07 | recombinant PAD4, RCA probe fluorescence polarization | inhibition, % at 6.36 µM | actives 0.41% (n = 330,000);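 active = percent inhibition above a cutoff equal to the mean of all tested compounds plus 3 SD, cut at about 15% in these data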
TDP2 absorb: blocks human TDP2 phosphodiesterase activity | O95551 | recombinant TDP2, T5PNP hydrolysis, p-nitrophenol absorbance 415 nm | inhibition, % at 12.8 µM | actives 0.34% (n = 370,000) | AID 720702;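 active = inhibition above the mean of all tested compounds plus 3 SD, set per campaign, cut at about 25% in these data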
Target sequence (O95551 whole entry, looked up): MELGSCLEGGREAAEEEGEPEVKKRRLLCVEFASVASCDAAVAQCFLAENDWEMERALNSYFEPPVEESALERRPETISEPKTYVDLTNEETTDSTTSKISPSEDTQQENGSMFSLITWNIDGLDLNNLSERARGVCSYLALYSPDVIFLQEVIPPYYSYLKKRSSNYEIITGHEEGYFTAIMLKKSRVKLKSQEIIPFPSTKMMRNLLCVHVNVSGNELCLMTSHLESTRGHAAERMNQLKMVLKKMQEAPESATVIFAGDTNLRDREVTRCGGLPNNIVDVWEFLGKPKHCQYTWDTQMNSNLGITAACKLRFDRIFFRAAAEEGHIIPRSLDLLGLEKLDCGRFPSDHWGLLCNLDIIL
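Incubation: 2 h at 37 °C; Test system: recombinant human TDP2; Quantity: enzyme 120 nM; Read-out basis: percent inhibition; Medium: 50 mM Tris-HCl pH 7.5 with Mg2+, KCl, DTT, BSA; Repeats: single replicate; Compound: 12.8 µM single point, 1% DMSO; Signal: epi absorbance; Reagent: 5 mM T5PNP chromogenic substrate; Benchmarks: no-enzyme high, DMSO-plus-enzyme low.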
PRMT1 inh: PRMT1 (human) inhibition, primary screen | recombinant PRMT1, activity-based probe fluorescence polarization | inhibition, % at 2.79 µM | Q99873 | actives 1.3% (n = 370,000);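 active = inhibition above about 21% made by adding two undisclosed values, limit read from the data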
TDP2 inh conf: confirmation of human TDP2 inhibitors; AID 743263; recombinant human TDP2, absorbance read-out; shares compounds with TDP2 absorb; inhibition, % at 12.8 µM; actives 22% (n = 1,100); in the data active = inhibition above about 25%
A number is an active result; i = inactive; nt = not tested or not shown. Compounds with a hit are over-represented: about 2.6% of the library has one in this group of screens.

SMILES | GSTO1 counter | Apaf1 inhib | PAD4 FP inh | TDP2 absorb | PRMT1 inh | TDP2 inh conf
O=C(CCc1ccncc1)NC1CCCc2c1cnn2-c1cc(F)cc(F)c1 (centres undefined) | i | i | i | nt | nt | nt
O=C(CSC1=NCCS1)Nc1cccc2ccccc12 | i | i | i | i | i | nt
O=S1(=O)c2ccc(N3CCN(Cc4ccccc4F)CC3)cc2Oc2ccccc2CN1Cc1cn(Cc2cccc(F)c2)nn1 | nt | nt | nt | i | i | nt
CC1=C(C)CC(C(=O)NCc2ccccc2F)C(C(=O)O)C1 (centres undefined) | i | i | i | 25 | i | i
CC(=O)NC1C(=O)N(CCN2CCOCC2)c2ccc(F)cc21 (centres undefined) | nt | i | nt | 31.7 | i | 30.5
O=C1C2(CCCC13COC(c1ccc(O)cc1)OC3)COC(c1ccc(O)cc1)OC2 (centres undefined) | i | i | i | 25.0 | i | i
COc1ccccc1N1C(=O)CC(Sc2nc(C)cc(C)n2)C1=O (centres undefined) | i | i | i | i | i | nt
COc1ccc(OC)c(C2C(C#N)=C(N)Oc3c2c(C)nn3-c2cccc(Cl)c2)c1 (centres undefined) | i | i | 34.7 | 82.1 | i | i
CN(C(=O)COC(=O)c1cccc(S(=O)(=O)N2CCOCC2)c1)C1CCS(=O)(=O)C1 (centres undefined) | i | i | i | nt | nt | nt
O=C(Nc1c(-c2ccc(Cl)cc2)[nH][nH]c1=O)c1ccc(Br)cc1 | nt | nt | nt | 37.7 | i | i
COc1ccc(NC(=O)C2CCN(C(=O)[C@@H]3Cc4ccccc4CN3)CC2)cc1 | i | i | i | 27.9 | i | i
Cc1ccc2sc(N(CCCN(C)C)C(=O)c3ccc(S(=O)(=O)N(C)Cc4ccccc4)cc3)nc2c1C | i | i | i | i | i | nt
COc1ccc(Cl)cc1C(=O)NCCN(C)C | i | i | i | i | i | nt
CCOC(=O)N1CCN(C2=C(NS(=O)(=O)c3ccc(C)cc3)C(=O)c3ccccc3C2=O)CC1 | i | 86.2 | i | 42.3 | i | 32.0
CCOC(=O)C1=NOC(C(C)=O)(C(=O)NC2CCCC2)C1 (centres undefined) | nt | nt | nt | i | i | nt
CC(C(=O)NC1C=CS(=O)(=O)C1)N1C(=O)/C(=C/c2cccc(Cl)c2)SC1=S (centres undefined) | i | i | i | 26.5 | i | i
CC(C)NC(=O)C1(C)CN(S(C)(=O)=O)CC(=O)N1CCc1ccccc1 (centres undefined) | nt | nt | nt | i | i | nt
COc1ccc(NC(=O)c2cc(-c3ccc(OC)c(OC)c3)on2)cc1OC | i | i | i | i | i | nt
Cc1cc(C)n(C2CC(=O)N(c3ccccc3)C2=O)n1 (centres undefined) | i | i | i | i | i | nt
COc1ccc(N(CC(=O)N/N=C/c2cccnc2)S(=O)(=O)c2ccc(C)cc2)cc1OC | nt | i | nt | i | i | nt
Nn1cnnc1N/N=C\c1ccc(-c2ccccc2[N+](=O)[O-])o1 | nt | nt | nt | 65.8 | i | 39.0
CC(C)(C)C(=O)[C@@H]1[C@@H]2C(=O)N(c3ccc4c(c3)OCCO4)C(=O)[C@@H]2C2c3ccccc3C=CN21 (some centres undefined) | i | 62 | i | 27 | i | i
O=C(Nc1c(-c2ccccc2)[nH][nH]c1=O)c1ccccc1 | nt | nt | nt | 34.8 | i | i
CC(=O)c1c(C)oc2c1cc(NS(=O)(=O)c1ccc(C(=O)O)cc1)c1ccccc12 | i | i | i | 28.6 | i | i
COc1ccc(NC(=S)N2CCC(NC(=O)c3cccc(C)c3)CC2)cc1 | i | i | i | 29.3 | i | i
SMILES | GSTO1 counter | Apaf1 inhib | PAD4 FP inh | TDP2 absorb | PRMT1 inh | TDP2 inh conf
CC(C)[C@H]1Cn2nncc2Cn2c3ccccc3c(=O)n21 | nt | nt | nt | i | i | nt
CCCCCOc1ccc(CSCCNC(=S)Nc2ccccc2)cc1 | i | i | i | 36.6 | i | i
N#CCCN(C(=O)COC(=O)c1cc(S(=O)(=O)N2CCOCC2)ccc1Cl)c1ccc(F)cc1 | i | i | i | i | i | nt
O=C1CCC(=O)N1CC(=O)N1CCCc2ccccc21 | i | i | i | 24.6 | i | i
Cc1cc(C)c(S(=O)(=O)N2CCN(C(=O)c3ccc4c(c3)OCO4)CC2)c(C)c1 | i | i | i | 28.7 | i | i
O=C(NC1CCCC1)C(c1ccccc1)n1c(-c2ccc3c(c2)CCO3)nc2ccccc21 (centres undefined) | nt | nt | nt | i | i | nt
CCOc1cc(/C=N/Nc2nnc(C)n2N)ccc1OC(C)=O | nt | i | nt | 43 | i | i
CCCCN(C(=O)CSc1nnnn1C)c1c(N)n(Cc2ccccc2)c(=O)[nH]c1=O | i | i | i | i | i | nt

Screening results as filed in PubChem BioAssay.
